Measured values reported in ChEMBL document CHEMBL5649170, “Sustained microglial depletion with CSF1R inhibitor impairs parenchymal plaque development in an Alzheimer's disease model” (Nat Commun, 2019).

Assays:
[1] = target: Serine/threonine-protein kinase BRSK1 (Homo sapiens, UniProt Q8TDC3); assay: Inhibition of BRSK1 (unknown origin)
[2] = target: Inhibitor of nuclear factor kappa-B kinase subunit epsilon (Homo sapiens, UniProt Q14164); assay: Inhibition of IKBKE (unknown origin)
[3] = target: MAP kinase-activated protein kinase 3 (Homo sapiens, UniProt Q16644); assay: Inhibition of MAPKAPK3 (unknown origin)
Chain of MAP kinase-activated protein kinase 3 (Q16644 whole entry): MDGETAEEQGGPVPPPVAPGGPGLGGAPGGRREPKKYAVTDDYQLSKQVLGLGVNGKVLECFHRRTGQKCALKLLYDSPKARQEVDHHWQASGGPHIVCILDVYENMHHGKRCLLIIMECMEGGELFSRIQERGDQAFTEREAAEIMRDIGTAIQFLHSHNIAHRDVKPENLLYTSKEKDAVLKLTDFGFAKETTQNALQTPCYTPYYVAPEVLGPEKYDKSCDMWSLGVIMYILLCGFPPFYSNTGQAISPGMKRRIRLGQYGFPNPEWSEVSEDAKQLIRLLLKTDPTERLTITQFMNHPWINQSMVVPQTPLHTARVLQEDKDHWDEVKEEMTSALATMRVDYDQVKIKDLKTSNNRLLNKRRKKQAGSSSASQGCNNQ

[4] = target: Serine/threonine-protein kinase PAK 2 (Homo sapiens, UniProt Q13177); assay: Inhibition of PAK2 (unknown origin)
[5] = target: Serine/threonine-protein kinase PLK3 (Homo sapiens, UniProt Q9H4B4); assay: Inhibition of PLK3 (unknown origin)
[6] = target: Protein kinase C gamma type (Homo sapiens, UniProt P05129); assay: Inhibition of PRKCG (unknown origin)
[7] = target: Proto-oncogene tyrosine-protein kinase receptor Ret (Homo sapiens, UniProt P07949, Y791F); assay: Inhibition of RET Y791F mutant (unknown origin)
Chain of Proto-oncogene tyrosine-protein kinase receptor Ret (P07949 29-1114 Y791F limits assumed): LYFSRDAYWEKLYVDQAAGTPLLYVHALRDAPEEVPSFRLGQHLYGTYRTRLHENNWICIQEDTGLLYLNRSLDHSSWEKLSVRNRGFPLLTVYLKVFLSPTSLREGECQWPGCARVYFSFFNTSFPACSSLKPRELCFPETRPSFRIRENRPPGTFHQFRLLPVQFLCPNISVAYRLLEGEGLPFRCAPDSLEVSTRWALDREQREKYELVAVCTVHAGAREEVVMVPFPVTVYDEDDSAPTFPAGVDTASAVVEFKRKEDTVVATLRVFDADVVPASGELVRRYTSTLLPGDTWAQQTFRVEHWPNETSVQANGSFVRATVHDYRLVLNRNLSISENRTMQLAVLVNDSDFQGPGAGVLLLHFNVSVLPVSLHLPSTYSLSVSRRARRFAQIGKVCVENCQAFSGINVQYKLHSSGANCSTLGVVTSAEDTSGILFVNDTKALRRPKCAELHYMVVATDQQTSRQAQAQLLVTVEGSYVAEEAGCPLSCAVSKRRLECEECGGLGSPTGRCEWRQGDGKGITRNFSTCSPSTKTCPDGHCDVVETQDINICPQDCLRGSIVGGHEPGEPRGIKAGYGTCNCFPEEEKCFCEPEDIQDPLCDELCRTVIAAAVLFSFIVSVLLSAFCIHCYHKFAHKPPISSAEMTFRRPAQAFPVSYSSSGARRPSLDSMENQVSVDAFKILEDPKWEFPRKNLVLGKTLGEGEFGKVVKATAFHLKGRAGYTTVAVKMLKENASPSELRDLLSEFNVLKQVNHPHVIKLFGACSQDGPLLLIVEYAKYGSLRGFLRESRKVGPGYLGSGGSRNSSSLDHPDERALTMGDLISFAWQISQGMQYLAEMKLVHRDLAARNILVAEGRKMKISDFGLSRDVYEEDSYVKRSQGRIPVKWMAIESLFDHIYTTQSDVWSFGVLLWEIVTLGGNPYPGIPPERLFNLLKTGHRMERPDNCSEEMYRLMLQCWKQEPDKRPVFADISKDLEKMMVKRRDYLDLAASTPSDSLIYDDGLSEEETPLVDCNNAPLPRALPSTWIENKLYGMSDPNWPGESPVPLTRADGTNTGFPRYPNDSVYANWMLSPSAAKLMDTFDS

[8] = target: Rho-associated protein kinase 1 (Homo sapiens, UniProt Q13464); assay: Inhibition of ROCK1 (unknown origin)
Chain of Rho-associated protein kinase 1 (Q13464 whole entry): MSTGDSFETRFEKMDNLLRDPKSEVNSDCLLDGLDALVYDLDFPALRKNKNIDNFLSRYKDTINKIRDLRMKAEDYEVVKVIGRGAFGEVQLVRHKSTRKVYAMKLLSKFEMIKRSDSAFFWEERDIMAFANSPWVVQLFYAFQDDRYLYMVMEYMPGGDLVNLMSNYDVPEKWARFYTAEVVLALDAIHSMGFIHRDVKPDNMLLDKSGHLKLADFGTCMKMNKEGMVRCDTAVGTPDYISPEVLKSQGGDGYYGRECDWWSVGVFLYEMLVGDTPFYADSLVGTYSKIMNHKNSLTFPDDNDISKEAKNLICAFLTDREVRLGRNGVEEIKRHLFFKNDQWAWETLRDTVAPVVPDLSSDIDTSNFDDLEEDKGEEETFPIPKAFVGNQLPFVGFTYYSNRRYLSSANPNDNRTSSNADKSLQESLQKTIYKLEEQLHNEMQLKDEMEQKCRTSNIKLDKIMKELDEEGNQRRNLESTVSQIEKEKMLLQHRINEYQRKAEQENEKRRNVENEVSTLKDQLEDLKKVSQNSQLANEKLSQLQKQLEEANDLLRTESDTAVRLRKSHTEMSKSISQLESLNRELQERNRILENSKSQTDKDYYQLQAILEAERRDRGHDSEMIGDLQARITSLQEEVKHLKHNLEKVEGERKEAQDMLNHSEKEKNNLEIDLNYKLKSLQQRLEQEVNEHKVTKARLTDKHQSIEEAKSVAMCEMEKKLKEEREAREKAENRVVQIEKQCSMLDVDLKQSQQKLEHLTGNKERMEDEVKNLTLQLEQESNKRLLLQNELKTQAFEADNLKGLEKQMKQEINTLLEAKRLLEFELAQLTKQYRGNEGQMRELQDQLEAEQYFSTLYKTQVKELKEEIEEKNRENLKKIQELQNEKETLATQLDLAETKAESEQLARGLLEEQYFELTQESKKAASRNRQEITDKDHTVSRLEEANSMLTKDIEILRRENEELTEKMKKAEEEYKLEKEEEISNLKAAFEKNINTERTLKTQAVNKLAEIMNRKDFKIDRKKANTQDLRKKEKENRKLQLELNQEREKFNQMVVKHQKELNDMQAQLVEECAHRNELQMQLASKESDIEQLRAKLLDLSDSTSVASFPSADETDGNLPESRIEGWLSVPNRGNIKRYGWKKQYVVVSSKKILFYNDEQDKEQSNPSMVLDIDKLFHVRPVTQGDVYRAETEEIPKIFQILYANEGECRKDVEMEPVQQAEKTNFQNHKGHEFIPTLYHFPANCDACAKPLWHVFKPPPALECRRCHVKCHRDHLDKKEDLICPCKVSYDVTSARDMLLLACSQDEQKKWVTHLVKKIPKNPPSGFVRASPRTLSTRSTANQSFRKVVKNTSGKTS

[9] = target: Testis-specific serine/threonine-protein kinase 1 (Homo sapiens, UniProt Q9BXA7); assay: Inhibition of STK22D (unknown origin)
Chain of Testis-specific serine/threonine-protein kinase 1 (Q9BXA7 whole entry): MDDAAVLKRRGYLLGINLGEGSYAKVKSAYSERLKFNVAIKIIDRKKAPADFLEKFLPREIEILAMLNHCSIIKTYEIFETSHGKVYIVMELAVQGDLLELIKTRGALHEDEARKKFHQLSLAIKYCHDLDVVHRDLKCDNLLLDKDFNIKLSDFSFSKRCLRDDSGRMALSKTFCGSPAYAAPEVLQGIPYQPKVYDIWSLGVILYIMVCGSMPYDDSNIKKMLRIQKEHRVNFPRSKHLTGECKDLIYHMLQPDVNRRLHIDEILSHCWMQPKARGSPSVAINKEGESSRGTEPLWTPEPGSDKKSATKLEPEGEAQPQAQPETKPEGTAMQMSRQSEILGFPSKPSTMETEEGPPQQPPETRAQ

[10] = target: Tyrosine-protein kinase SYK (Homo sapiens, UniProt P43405); assay: Inhibition of SYK (unknown origin)
[11] = Drug concentration in wildtype mouse plasma at 1200 ppm administered as rodent chow for 10 to 24 weeks; assay type: ADME, cell-free; details: po, time 10-24 weeks
How it was run: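 WT or 5xFAD mice were started at 1.5 months of age on PLX5622 formulated at 1200 ppm in AIN-76A chow, with control chow as comparison. Feeding ran for 10 or 24 weeks. Terminal plasma and brain drug levels were then measured. Groups were sex-balanced and compared by two-tailed independent t-test.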

[12] = Toxicity in wildtype mouse assessed as time spent in open arm at 1200 ppm administered as rodent chow for 10 to 24 weeks by Elevated plus maze test (reference value: 8.7 to 179.9 sec); details: in vivo, po, time 10-24 weeks
Mus musculus [13] = assay: Antialzheimer activity in 5XFAD mouse assessed as time spent in open arm at 1200 ppm administered as rodent chow for 10 to 24 weeks by Elevated plus maze test (reference value: 34.1 to 208.9 sec); assay type: functional; details: route po, time 10-24 weeks
Mus musculus [14] = assay: Antialzheimer activity in 5XFAD mouse assessed as proportion of time spent freezing at 1200 ppm administered as rodent chow for 10 to 24 weeks by […] (reference value: 0.00 to 0.43); assay type: functional; details: route po, time 10-24 weeks
Mus musculus [15] = assay: Antialzheimer activity in 5XFAD mouse assessed as number of Thio-S positive plaques per FOV in […] cortex at 1200 ppm administered as rodent chow starting from 1.5 months and measured after 4 months by Thio-S staining based confocal microscopic analysis (reference value: 63 to 124); assay type: functional; details: route po, time 2.5 months, 1825 h
[16] = target: T1, Macrophage colony-stimulating factor 1 receptor (Mus musculus) (UniProt P09581); assay: In vivo inhibition of CSF1R in wildtype mouse assessed as iron reactivity by measuring hemosiderin intensity of prussian blue staining in […] cortex at 1200 ppm administered as rodent chow starting from 1.5 months and measured after 7 months by confocal microscopic analysis (reference value: 0.059 to 2.835 a.u.); assay type: functional; details: route po, time 5.5 months
T1 sequence (whole entry): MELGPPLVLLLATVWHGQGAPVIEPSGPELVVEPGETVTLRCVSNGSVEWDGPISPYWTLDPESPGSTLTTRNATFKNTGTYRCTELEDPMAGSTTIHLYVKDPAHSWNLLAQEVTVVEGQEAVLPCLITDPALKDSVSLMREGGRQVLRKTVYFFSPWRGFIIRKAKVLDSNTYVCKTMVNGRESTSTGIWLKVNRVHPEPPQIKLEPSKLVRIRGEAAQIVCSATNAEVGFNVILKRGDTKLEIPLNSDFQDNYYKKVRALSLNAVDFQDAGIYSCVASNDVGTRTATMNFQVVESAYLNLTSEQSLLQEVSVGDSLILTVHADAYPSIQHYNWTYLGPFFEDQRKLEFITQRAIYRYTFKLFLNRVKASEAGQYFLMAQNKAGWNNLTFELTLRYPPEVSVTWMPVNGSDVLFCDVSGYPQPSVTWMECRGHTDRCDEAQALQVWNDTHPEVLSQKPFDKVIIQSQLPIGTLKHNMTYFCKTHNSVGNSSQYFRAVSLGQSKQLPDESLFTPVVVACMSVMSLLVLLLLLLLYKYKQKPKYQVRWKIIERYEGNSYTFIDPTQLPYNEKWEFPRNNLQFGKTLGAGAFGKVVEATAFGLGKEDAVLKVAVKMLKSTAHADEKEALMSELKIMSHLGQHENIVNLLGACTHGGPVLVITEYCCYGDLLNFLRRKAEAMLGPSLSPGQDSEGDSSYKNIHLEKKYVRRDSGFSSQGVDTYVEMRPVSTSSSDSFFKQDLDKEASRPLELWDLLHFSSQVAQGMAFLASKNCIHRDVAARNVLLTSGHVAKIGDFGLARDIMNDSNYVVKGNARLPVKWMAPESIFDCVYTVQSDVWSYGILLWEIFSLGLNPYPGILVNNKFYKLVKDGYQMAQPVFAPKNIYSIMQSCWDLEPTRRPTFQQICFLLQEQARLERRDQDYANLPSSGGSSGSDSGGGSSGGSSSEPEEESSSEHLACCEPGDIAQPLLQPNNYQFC
How it was run: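 Wild-type or 5xFAD mice fed PLX5622 (1200 ppm) in AIN-76A chow from 1.5 months of age, examined in 4- and 7-month-old cohorts. Brain sections stained with a Prussian blue kit per kit instructions to detect iron deposits (microbleeds).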

Mus musculus [17] = assay: Antialzheimer activity in 5XFAD mouse assessed as average diameter of claudin-5 blood vessels in Thio-S positive retro spinal cortex at 1200 ppm administered as rodent chow starting from 1.5 months and measured after 4 months by immunolabeling analysis; assay type: functional; details: route po, time 2.5 months, 1825 h
Mus musculus [18] = assay: Antialzheimer activity in 5XFAD mouse assessed as percent change in claudin-5 intensity of retro spinal cortex at 1200 ppm administered as rodent chow starting from 1.5 months and measured after 4 months by immunolabeling analysis relative to control; assay type: functional; details: route po, time 2.5 months, 1825 h
[19] = Effect on Itgax gene expression in wild type mouse cortex at 1200 ppm administered as rodent chow starting from 1.5 months and measured after 7 months by RNA-Seq analysis (reference value: 0.069 to 0.218 RPKM); assay type: functional; details: route po, time 5.5 months, 4015 h
[20] = Prevention of Nos1ap gene downregulation in 5XFAD mouse hippocampus assessed as percent change in Reads Per kilo base per Million mapped reads at 1200 ppm administered as rodent chow starting from 1.5 months and measured after 7 months by RNA-Seq analysis (reference value: 58.209 to 93.063 %); assay type: functional; details: route po, time 5.5 months, 4015 h

Chain of Inhibitor of nuclear factor kappa-B kinase subunit epsilon (Q14164 whole entry): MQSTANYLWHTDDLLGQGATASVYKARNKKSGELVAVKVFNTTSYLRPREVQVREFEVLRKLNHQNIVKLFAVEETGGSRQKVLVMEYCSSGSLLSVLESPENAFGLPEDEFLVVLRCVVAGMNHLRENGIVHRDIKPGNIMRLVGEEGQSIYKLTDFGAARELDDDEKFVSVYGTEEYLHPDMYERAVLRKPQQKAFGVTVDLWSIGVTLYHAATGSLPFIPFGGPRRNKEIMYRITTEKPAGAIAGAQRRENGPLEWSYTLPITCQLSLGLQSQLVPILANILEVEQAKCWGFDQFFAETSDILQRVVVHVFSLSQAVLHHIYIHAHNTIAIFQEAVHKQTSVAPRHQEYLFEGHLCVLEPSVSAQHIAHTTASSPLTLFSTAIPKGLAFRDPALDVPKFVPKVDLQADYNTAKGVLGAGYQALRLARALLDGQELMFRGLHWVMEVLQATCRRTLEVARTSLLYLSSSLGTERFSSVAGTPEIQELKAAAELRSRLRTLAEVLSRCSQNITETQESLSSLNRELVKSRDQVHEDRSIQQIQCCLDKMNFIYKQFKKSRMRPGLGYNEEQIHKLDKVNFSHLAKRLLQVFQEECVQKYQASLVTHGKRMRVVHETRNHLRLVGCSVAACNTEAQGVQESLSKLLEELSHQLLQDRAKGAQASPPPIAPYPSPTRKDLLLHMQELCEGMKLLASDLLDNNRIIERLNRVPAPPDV

COc1ncc(F)cc1CNc1ccc(Cc2c[nH]c3ncc(C)cc23)c(F)n1 [PLX-5622]
IC50 [1]: > 1000 nM
IC50 [2]: > 1000 nM
IC50 [3]: > 1000 nM
IC50 [4]: > 1000 nM
IC50 [5]: > 1000 nM
IC50 [6]: > 1000 nM
IC50 [7]: > 1000 nM
IC50 [8]: > 1000 nM
IC50 [9]: > 1000 nM
IC50 [10]: > 1000 nM
concentration [11]: 17.8 µM
Time [12]: 11.9 s
Time (Mus musculus [13]): 157.6 s
Activity (Mus musculus [14]): 0.07
Activity (Mus musculus [15]): 13
Flu intensity [16]: 0.747 a.u.
Activity (Mus musculus [17]): 4.447 um
Activity (Mus musculus [18]): 33.704%
Activity [19]: 0 RPKM
Activity [20]: 82.746%
